# Experimental data taken from ChEMBL document CHEMBL1165898, “Novel chromeno [2,3-b]-pyrimidine derivatives as potential anti-microbial agents” (2010).
# The source made the active and inactive calls. The rule behind the calls is not given here.
# Assays:
# Staphylococcus aureus [1] = test: Antibacterial activity against Staphylococcus aureus after 16 hrs by serial dilution method; format: functional
# Bacillus subtilis [2] = test: Antibacterial activity against Bacillus subtilis after 16 hrs by serial dilution method; format: functional
# Escherichia coli [3] = test: Antibacterial activity against Escherichia coli after 16 hrs by serial dilution method; format: functional
# Pseudomonas aeruginosa [4] = test: Antibacterial activity against Pseudomonas aeruginosa after 16 hrs by serial dilution method; format: functional
# Method in brief: (§1)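 Tube broth dilution MIC in trypticase soya broth. Colonies from a fresh plate were grown 6 h at 37 °C, adjusted to […] with sterile PBS (10⁸ cfu/mL), then diluted 10³-fold in broth to 10⁵ cfu/mL. Compounds were serially diluted across six tubes per organism and 1 mL inoculum was added. Inoculum-only and broth-only controls were run. Incubation was 16 h at 37 °C. MIC was read as no visible growth.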
# Pseudomonas aeruginosa [5] = test: Antibacterial activity against Pseudomonas aeruginosa at 1.6125 to […] after 16 hrs by serial dilution method; format: functional, organism-based; method in brief: as §1
# Staphylococcus aureus [6] = test: Antibacterial activity against Staphylococcus aureus at 1.6125 to […] after 16 hrs by serial dilution method; format: functional, organism-based; method in brief: as §1
# Bacillus subtilis [7] = test: Antibacterial activity against Bacillus subtilis at 1.6125 to […] after 16 hrs by serial dilution method; format: functional, organism-based; method in brief: as §1
# Escherichia coli [8] = test: Antibacterial activity against Escherichia coli at 1.6125 to […] after 16 hrs by serial dilution method; format: functional, organism-based; method in brief: as §1
Structure (SMILES),MIC (Staphylococcus aureus [1]),MIC (Bacillus subtilis [2]),MIC (Escherichia coli [3]),MIC (Pseudomonas aeruginosa [4]),MIC (Pseudomonas aeruginosa [5]),MIC (Staphylococcus aureus [6]),MIC (Bacillus subtilis [7]),MIC (Escherichia coli [8])
CO/N=C(\C(=O)N[C@@H]1C(=O)N2C(C(=O)O)=C(CSc3nc(=O)c(O)nn3C)CS[C@H]12)c1csc(N)n1 [CEFTRIAXONE],3.12 µg/mL,1.61 µg/mL,1.61 µg/mL,1.61 µg/mL,,,,
Clc1ccc(CNc2ncnc3c2Cc2ccccc2O3)cc1,1.61 µg/mL,1.61 µg/mL,50 µg/mL,,inactive,,,
Clc1ccc(Nc2ncnc3c2Cc2ccccc2O3)c(Cl)c1,,,,,inactive,inactive,inactive,inactive
c1ccc2c(c1)Cc1c(Nc3cccc4ccccc34)ncnc1O2,1.61 µg/mL,1.61 µg/mL,,,inactive,,,inactive
Cc1cnc(Nc2ncnc3c2Cc2ccccc2O3)s1,,,,25 µg/mL,,inactive,inactive,inactive
Cc1cc(C(F)(F)F)ccc1Nc1ncnc2c1Cc1ccccc1O2,,,,,inactive,inactive,inactive,inactive
Cc1ccc(Nc2ncnc3c2Cc2ccccc2O3)cc1F,50 µg/mL,,,,inactive,,inactive,inactive

# More lines, now with the values ahead:
MIC (Staphylococcus aureus [1]),MIC (Bacillus subtilis [2]),MIC (Escherichia coli [3]),MIC (Pseudomonas aeruginosa [4]),MIC (Pseudomonas aeruginosa [5]),MIC (Staphylococcus aureus [6]),MIC (Bacillus subtilis [7]),MIC (Escherichia coli [8]),Structure (SMILES)
1.61 µg/mL,1.61 µg/mL,25 µg/mL,,inactive,,,,c1ccc(CNc2ncnc3c2Cc2ccccc2O3)cc1
1.61 µg/mL,1.61 µg/mL,,,inactive,,,inactive,Cc1ccc(C)c(Nc2ncnc3c2Cc2ccccc2O3)c1
,,50 µg/mL,50 µg/mL,,inactive,inactive,,c1ccc2c(c1)Cc1c(NC34CC5CCCC(C3)C5C4)ncnc1O2 (stereo not drawn)
,,,,inactive,inactive,inactive,inactive,Nc1ncnc2c1Cc1ccccc1O2
1.61 µg/mL,1.61 µg/mL,3.12 µg/mL,,inactive,,,,c1ccc(CN2CCC(Nc3ncnc4c3Cc3ccccc3O4)CC2)cc1
